In brackets after ≈: the same amount, converted by molar mass. Activity calls are given as the source filed them. The rule behind the calls is not given here.
Columns and labels:
Hormone-sensitive lipase [1] = molecular target: T1, Hormone-sensitive lipase (Rattus norvegicus, UniProt P15304); test: Inhibition of HSL in rat adipocytes assessed as reduction in lipolysis by measuring glycerol concentration incubated for 30 mins by spectrophotometric analysis; assay type: cell-based
T1 sequence (P15304 whole entry): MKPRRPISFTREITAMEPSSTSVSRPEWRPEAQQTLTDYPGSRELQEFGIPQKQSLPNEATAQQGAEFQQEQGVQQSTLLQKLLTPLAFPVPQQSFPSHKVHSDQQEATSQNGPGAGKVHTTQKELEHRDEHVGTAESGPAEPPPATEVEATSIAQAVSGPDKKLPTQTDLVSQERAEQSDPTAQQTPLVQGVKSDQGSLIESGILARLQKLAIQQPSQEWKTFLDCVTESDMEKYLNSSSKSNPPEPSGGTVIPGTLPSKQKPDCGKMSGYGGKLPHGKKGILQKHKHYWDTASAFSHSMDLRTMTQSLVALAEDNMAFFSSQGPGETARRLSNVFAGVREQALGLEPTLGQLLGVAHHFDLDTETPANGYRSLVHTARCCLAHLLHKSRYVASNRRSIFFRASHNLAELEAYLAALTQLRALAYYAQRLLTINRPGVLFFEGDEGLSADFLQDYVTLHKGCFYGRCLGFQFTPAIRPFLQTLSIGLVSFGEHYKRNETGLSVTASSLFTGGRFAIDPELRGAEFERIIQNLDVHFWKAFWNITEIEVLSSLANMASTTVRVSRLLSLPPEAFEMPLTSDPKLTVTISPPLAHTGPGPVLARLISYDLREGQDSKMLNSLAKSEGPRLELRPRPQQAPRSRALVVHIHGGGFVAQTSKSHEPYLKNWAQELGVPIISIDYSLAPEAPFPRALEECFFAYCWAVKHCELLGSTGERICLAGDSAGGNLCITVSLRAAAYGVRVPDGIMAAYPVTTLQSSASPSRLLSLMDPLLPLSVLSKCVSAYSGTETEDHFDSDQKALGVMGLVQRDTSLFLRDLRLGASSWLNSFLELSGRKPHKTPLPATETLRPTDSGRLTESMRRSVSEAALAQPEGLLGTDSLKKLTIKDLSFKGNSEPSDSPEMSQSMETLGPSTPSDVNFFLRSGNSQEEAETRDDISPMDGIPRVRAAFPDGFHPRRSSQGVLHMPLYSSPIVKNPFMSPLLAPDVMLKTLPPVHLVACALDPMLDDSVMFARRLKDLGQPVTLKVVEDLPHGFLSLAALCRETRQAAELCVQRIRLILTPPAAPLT
Method in brief: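 Rat subcutaneous white adipocytes, differentiated 7 days, washed in lipolysis buffer (pH 7.0, with glucose, HEPES, adenosine, 1% BSA). Compound dilutions in DMSO added, 30 min at 37°C, 5% CO2. Supernatant glycerol measured with a free glycerol kit at 540 nm. Triplicate; IC50 from nonlinear curve fitting.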

[2] = molecular target: Acetylcholinesterase (Homo sapiens) (UniProt P22303); test: Inhibition of AChE (unknown origin) at 10 uM using acetylthiocholine iodide as substrate preincubated for 10 mins followed by substrate addition measured after 15 mins by spectrophotometric analysis relative to control
Chain of Acetylcholinesterase (Homo sapiens) (P22303 whole entry): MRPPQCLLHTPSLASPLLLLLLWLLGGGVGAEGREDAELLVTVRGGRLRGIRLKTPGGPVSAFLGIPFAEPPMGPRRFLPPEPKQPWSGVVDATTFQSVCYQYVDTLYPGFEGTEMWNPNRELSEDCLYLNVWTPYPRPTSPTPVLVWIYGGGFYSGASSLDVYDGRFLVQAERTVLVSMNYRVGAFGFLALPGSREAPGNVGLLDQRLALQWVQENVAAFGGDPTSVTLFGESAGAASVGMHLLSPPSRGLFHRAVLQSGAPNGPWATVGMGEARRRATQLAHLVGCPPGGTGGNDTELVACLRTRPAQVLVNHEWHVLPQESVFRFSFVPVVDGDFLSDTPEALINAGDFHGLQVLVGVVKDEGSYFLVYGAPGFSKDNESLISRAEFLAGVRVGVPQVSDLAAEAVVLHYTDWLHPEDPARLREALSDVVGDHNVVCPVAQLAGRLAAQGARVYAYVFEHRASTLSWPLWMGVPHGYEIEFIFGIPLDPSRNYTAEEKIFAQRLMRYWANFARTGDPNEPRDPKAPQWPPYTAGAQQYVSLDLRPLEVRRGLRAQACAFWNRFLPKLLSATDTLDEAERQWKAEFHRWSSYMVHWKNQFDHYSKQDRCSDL
Method in brief: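 Enzyme (100 U/mL) preincubated with inhibitor 10 min at room temperature, then mixed with 0.1 M potassium phosphate-HCl pH 8.0, acetylthiocholin iodide (final 500 μM) and DTNB; incubated 15 min at 37°C with shaking. Absorbance at 405 nm read at 0 and 15 min. Tested at 1, 10 and 100 μM.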

[3] = molecular target: Cholinesterase (Homo sapiens) (UniProt P06276); test: Inhibition of BuChE (unknown origin) at 10 uM using S-butyrylthiocholin iodide as substrate preincubated for 10 mins followed by substrate addition measured after 15 mins by spectrophotometric analysis relative to control
Chain of Cholinesterase (Homo sapiens) (P06276 whole entry): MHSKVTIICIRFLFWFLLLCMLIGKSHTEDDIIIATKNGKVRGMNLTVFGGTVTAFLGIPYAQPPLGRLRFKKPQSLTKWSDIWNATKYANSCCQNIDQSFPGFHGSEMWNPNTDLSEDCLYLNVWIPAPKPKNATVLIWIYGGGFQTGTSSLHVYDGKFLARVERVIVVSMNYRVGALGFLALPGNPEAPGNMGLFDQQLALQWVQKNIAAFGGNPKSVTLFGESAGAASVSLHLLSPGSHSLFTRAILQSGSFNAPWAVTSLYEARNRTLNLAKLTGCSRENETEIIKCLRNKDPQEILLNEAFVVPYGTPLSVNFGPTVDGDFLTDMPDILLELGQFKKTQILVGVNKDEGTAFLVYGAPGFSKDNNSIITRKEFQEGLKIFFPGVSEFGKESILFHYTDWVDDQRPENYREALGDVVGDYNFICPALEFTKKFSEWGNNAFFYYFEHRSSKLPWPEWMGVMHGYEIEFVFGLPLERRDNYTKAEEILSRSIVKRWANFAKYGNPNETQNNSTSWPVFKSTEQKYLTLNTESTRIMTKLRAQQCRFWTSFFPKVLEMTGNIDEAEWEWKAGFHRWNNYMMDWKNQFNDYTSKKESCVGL
Method in brief: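 Enzyme (100 U/mL) preincubated with inhibitor 10 min at room temperature, then mixed with 0.1 M potassium phosphate-HCl pH 8.0, S-butyrylthiocholin iodide (final 1000 μM) and DTNB; incubated 15 min at 37°C with shaking. Absorbance at 405 nm read at 0 and 15 min. Tested at 1, 10 and 100 μM.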

Rattus norvegicus [4] = test: Antilipolytic activity in Wistar rat assessed as reduction in plasma glycerol AUC (0 to 7 hrs) at 10 mg/kg, po by spectrophotometric analysis; assay type: functional, organism-based
Method in brief: (§1)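 Male Wistar rats, 8 weeks, fasted overnight. Dosed orally in 0.5% (w/v) methylcellulose, with vehicle controls (n = 4) and treated groups (n = 3). Tail-vein EDTA blood taken pre-dose and at 0.5, 1, 3, 5, 7 h. Plasma glycerol read with a free glycerol kit. Reduction in glycerol AUC0–7h versus vehicle expressed relative to a reference inhibitor group; mean ± SEM.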

Hormone-sensitive lipase [5] = molecular target: T2, Hormone-sensitive lipase (Homo sapiens, UniProt Q05469); test: Inhibition of recombinant human HSL expressed in baculovirus infected sf9 insect cells using PNPB as substrate after 5 mins by spectrophotometric analysis
T2 sequence (Q05469 whole entry): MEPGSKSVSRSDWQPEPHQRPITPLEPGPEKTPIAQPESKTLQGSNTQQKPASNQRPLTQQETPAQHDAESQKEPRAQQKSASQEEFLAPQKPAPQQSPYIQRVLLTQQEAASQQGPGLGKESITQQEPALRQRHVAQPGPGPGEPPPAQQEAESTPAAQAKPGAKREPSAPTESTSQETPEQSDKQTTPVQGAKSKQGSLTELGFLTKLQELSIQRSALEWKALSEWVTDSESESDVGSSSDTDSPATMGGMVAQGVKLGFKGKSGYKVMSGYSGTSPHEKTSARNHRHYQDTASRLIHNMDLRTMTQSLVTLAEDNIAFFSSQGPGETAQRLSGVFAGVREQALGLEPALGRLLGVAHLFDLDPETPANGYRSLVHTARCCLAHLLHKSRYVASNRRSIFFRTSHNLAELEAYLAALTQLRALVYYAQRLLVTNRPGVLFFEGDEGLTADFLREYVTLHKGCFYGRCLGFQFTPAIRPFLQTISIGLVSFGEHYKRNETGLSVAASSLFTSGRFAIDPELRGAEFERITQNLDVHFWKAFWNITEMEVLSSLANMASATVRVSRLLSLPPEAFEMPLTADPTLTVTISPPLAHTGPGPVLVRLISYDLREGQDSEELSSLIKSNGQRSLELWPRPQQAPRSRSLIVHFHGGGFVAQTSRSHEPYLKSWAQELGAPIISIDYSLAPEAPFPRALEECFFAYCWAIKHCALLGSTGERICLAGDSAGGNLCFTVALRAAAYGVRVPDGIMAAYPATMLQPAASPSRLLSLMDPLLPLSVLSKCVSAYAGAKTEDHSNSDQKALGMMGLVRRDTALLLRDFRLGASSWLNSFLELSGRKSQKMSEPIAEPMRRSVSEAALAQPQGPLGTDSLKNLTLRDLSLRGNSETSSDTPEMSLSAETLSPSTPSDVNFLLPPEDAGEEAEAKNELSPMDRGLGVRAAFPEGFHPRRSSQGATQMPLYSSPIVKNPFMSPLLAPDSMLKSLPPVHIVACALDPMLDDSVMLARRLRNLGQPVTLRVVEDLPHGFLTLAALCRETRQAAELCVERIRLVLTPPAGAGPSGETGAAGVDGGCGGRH

[6] = Aqueous solubility of the compound in Japanese pharmacopoeia first fluid at pH 1.2 after 4 hrs by HPLC/UV analysis; assay type: physicochemical
Method in brief: (§2)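 Solubility: DMSO sample solution freeze-dried. Residue stirred at 1700 rpm for 4 h in JP first fluid (pH 1.2), JP second fluid (pH 6.8) or FaSSIF. Filtered, filtrate diluted in DMSO, quantified by HPLC-UV against a per-sample calibration curve.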

[7] = Cmax in rat at 3 mg/kg, po by LC-MS/MS analysis; assay type: ADME, organism-based; parameters: dose 3 mg/kg, route oral; details: in vivo
[8] = Effective permeability of the compound in prisma HT buffer at 10 mM at pH 5 after 4 hrs by PAMPA; assay type: physicochemical; details: read-out: Peff
Method in brief: (§3)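 PAMPA: filter coated with GIT-0 lipid. 10 mM DMSO stock diluted into Prisma HT buffer to give 5 µM donor solution (0.05% DMSO) at pH 5.0 or 7.4. Acceptor sink buffer used. Incubated 4 h at 25°C. Both compartments quantified by LC-MS/MS to derive the permeability coefficient.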

[9] = Effective permeability of the compound in prisma HT buffer at 10 mM at pH 7.4 after 4 hrs by PAMPA; assay type: physicochemical; details: read-out: Peff; method in brief: as §3
[10] = AUC (0 to 7 hrs) in rat at 3 mg/kg, po by LC-MS/MS analysis; assay type: ADME, organism-based; parameters: time < 7 hr, dose 3 mg/kg, route oral; details: in vivo
[11] = Aqueous solubility of the compound in FaSSIF after 4 hrs by HPLC/UV analysis; assay type: physicochemical; method in brief: as §2
Rattus norvegicus [12] = test: Antilipolytic activity in Wistar rat assessed as reduction in plasma glycerol AUC (0 to 7 hrs) at 1 mg/kg, po by spectrophotometric analysis relative to control; assay type: functional; parameters: scale not given: the % may be the effect or the level left; method in brief: as §1
[13] = 1-octanol/phosphate buffered saline distribution coefficient, log D of the compound at 200 uM at pH 7.4 after 30 mins by shake flask based HPLC/LC-MS analysis; assay type: physicochemical
Method in brief: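 Shake-flask LogD: PBS and 1-octanol pre-saturated by shaking and standing overnight. Compound at 200 μM in either phase, equal volume of the other added, shaken 30 min at room temperature, centrifuged 2100 g 5 min. Both phases quantified by HPLC and LC-MS. LogD7.4 = log(octanol peak area/PBS peak area).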

[14] = Aqueous solubility of the compound in Japanese pharmacopoeia second fluid at pH 6.8 after 4 hrs by HPLC/UV analysis; assay type: physicochemical; method in brief: as §2

Row | SMILES | IC50 (Hormone-sensitive lipase [1]) | inhibition [2] | inhibition [3] | other results
1 | O=C(Cc1ccccc1B(O)O)N1CCC(Oc2ccc(C(F)(F)F)cn2)CC1 | 80 nM | 7% | 46% | 
2 | O=C(Oc1ccc(Oc2ccc(C(F)(F)F)cn2)cc1)N1CCC(O)CC1 |  |  |  | Activity (Rattus norvegicus [4]): Active
3 | O=C(Cc1ccccc1B(O)O)N1CCC(COc2ccc(C(F)(F)F)cn2)CC1 | 260 nM |  |  | 
4 | O=C(CCc1ccccc1B(O)O)N1CCC(Oc2ccc(C(F)(F)F)cn2)CC1 | 1400 nM |  |  | 
5 | O=C(C(O)c1ccccc1B(O)O)N1CCC(Oc2ccc(C(F)(F)F)cn2)CC1 (configuration not stated) | 280 nM | -4% | 4% | 
6 | O=C(Cc1ccccc1B(O)O)N1CCC(Oc2ccc(C(F)(F)F)cc2)CC1 | 130 nM | 9% | 72% | 
7 | CN(C)C(=O)c1ccc(OC2CCN(C(=O)Cc3ccccc3B(O)O)CC2)nc1 |  |  |  | IC50 (Hormone-sensitive lipase [5]): > 5 µM
8 | OB(O)c1ccccc1CN1CCC(Oc2ccc(C(F)(F)F)cn2)CC1 | 1400 nM |  |  | 
9 | COc1ccc(CC(=O)N2CCC(Oc3ccc(C(F)(F)F)cn3)CC2)c(B(O)O)c1 | 45 nM | 9% | -4% | 
10 | O=C(Cc1ccccc1B(O)O)N1CCC(Oc2ccc(C(F)(F)F)nc2)CC1 | 180 nM | 6% | 62% | 
11 | O=C(Cc1ccc(F)cc1B(O)O)N1CCC(Oc2ccc(C(F)(F)F)cn2)CC1 |  | 7% | 2% | solubility at 4 h [6]: 190 µg/mL (≈ 446 µM); Cmax [7]: 650 ng/mL; Papp at 4 h, 10000 µM [8]: > 50 ×10⁻⁶ cm/s; Papp at 4 h, 10000 µM [9]: > 50 ×10⁻⁶ cm/s; AUC(0-t) at 7 h [10]: 3180 ng·h/mL; solubility at 4 h [11]: 99 µg/mL (≈ 232 µM); Activity (Rattus norvegicus [12]): 22%; logD at 0.5 h, 200 µM [13]: 3.7; solubility at 4 h [14]: 84 µg/mL (≈ 197 µM)
12 | O=C(Nc1ccccc1B(O)O)c1ccc(Oc2ccc(C(F)(F)F)cn2)cc1 | 470 nM |  |  | logD at 0.5 h, 200 µM [13]: 3.2
13 | O=C(Nc1ccc(Cl)cc1B(O)O)c1ccc(Oc2ccc(C(F)(F)F)cc2)nc1 | 110 nM |  |  | solubility at 4 h [6]: 1.8 µg/mL (≈ 4.12 µM); solubility at 4 h [11]: 12 µg/mL (≈ 27.5 µM); logD at 0.5 h, 200 µM [13]: 4.3; solubility at 4 h [14]: 1.5 µg/mL (≈ 3.44 µM)
14 | O=C(Cc1ccc(Cl)cc1B(O)O)N1CCC(Oc2ccc(C(F)(F)F)cn2)CC1 | 24 nM | 8% | 5% | 
15 | O=C(Nc1ccccc1B(O)O)c1ccc(Oc2ccc(C(F)(F)F)cn2)cn1 | 1100 nM |  |  | 

From ChEMBL document CHEMBL4043125, “Design, synthesis, and pharmacological evaluation of a novel series of hormone sensitive lipase inhibitor” (Bioorg Med Chem, 2017)
